Experiments:
Brain = assay: Biodistribution in CD1 mouse brain assessed per gram of wet tissue at 400 to 600 kBq, iv after 60 mins post-injection by gamma counting; format: ADME, organism-based; conditions: in vivo, 1 h
Summary of the method: (§1)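 Female CD-1 mice (~8-12 weeks, 20-28 g) were fasted 24 h with free water. Conscious mice got 400-600 kBq [¹⁸F] tracer in saline by tail vein. At 5, 30, 60 or 120 min (n=4-5 per time) they were anesthetized, blood and urine sampled, then killed by cervical dislocation. Organs were weighed and γ-counted, giving % ID/g wet tissue.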

Lung = assay: Biodistribution in CD1 mouse lung assessed per gram of wet tissue at 400 to 600 kBq, iv after 60 mins post-injection by gamma counting; format: ADME, organism-based; conditions: in vivo, 1 h
Summary of the method: (§2)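 Female CD-1 mice (~8-12 weeks, 20-28 g), habituated ≥48 h and fasted 24 h with water available. The [18F] tracer (>150 GBq/μmol at end of synthesis) was given in 200 μL saline into the tail vein of conscious animals. At each time point, n=4-5, mice were anaesthetised, blood and urine sampled, then killed by cervical dislocation. Organs were weighed and γ-counted, and values calculated as % ID/g wet tissue.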

Liver [1] = assay: Biodistribution in CD1 mouse liver assessed per gram of wet tissue at 400 to 600 kBq, iv after 60 mins post-injection by gamma counting; format: ADME, organism-based; conditions: in vivo, 1 h; summary of the method: as §2
[2] = Biodistribution in CD1 mouse gonad assessed per gram of wet tissue at 400 to 600 kBq, iv after 60 mins post-injection by gamma counting; format: ADME, organism-based; conditions: in vivo, 1 h; summary of the method: as §1
Femur [3] = assay: Biodistribution in CD1 mouse femur assessed per gram of wet tissue at 400 to 600 kBq, iv after 60 mins post-injection by gamma counting; format: ADME, organism-based; conditions: in vivo, 1 h; summary of the method: as §1
Blood = assay: Biodistribution in CD1 mouse blood assessed per gram of wet tissue at 400 to 600 kBq, iv after 120 minspost-injection by gamma counting; format: ADME, organism-based; conditions: in vivo, 2 h; summary of the method: as §1
Intestine [4] = assay: Biodistribution in CD1 mouse intestine assessed per gram of wet tissue at 400 to 600 kBq, iv after 120 mins post-injection by gamma counting; format: ADME, organism-based; conditions: in vivo, 2 h; summary of the method: as §1
[5] = Biodistribution in CD1 mouse thymus assessed per gram of wet tissue at 400 to 600 kBq, iv after 120 mins post-injection by gamma counting; format: ADME, organism-based; conditions: in vivo, 2 h; summary of the method: as §2
[6] = Biodistribution in CD1 mouse adrenal gland assessed per gram of wet tissue at 400 to 600 kBq, iv after 120 mins post-injection by gamma counting; format: ADME, organism-based; conditions: in vivo, 2 h; summary of the method: as §1
[7] = Biodistribution in CD1 mouse gonad assessed per gram of wet tissue at 400 to 600 kBq, iv after 120 mins post-injection by gamma counting; format: ADME, organism-based; conditions: in vivo, 2 h; summary of the method: as §1
Heart [8] = assay: Biodistribution in CD1 mouse heart assessed per gram of wet tissue at 400 to 600 kBq, iv after 60 mins post-injection by gamma counting in presence of 1 mg/kg, ip sigma 1/sigma 2 receptor antagonist haloperidol treated before compound addition; format: organism-based; parameters: dose 1 mg/kg, route intravenous; conditions: in vivo, 1 h
Summary of the method: (§3)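 Blocking arm in fasted female CD-1 mice (n=5). […] Animals were killed at 60 min post-injection, and organs were weighed and γ-counted as % ID/g wet tissue. Percent change was taken against the 60 min control group, with two-tailed unpaired Student's t test.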

Liver [9] = assay: Biodistribution in CD1 mouse liver assessed increase in drug uptake at 400 to 600 kBq, iv after 60 mins post-injection by gamma counting in presence of 1 mg/kg, ip sigma 1/sigma 2 receptor antagonist haloperidol treated before compound addition; format: organism-based; parameters: dose 1 mg/kg, route intravenous; conditions: in vivo, 1 h; summary of the method: as §3
[10] = Biodistribution in CD1 mouse thymus assessed per gram of wet tissue at 400 to 600 kBq, iv after 60 mins post-injection by gamma counting in presence of 1 mg/kg, ip sigma 1/sigma 2 receptor antagonist haloperidol treated before compound addition; format: organism-based; parameters: route intravenous; conditions: in vivo, 1 h
Summary of the method: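 They were killed at 60 min pi, and organs were weighed and γ-counted as % ID/g wet tissue. Comparison with controls used Student's t test (independent, two-tailed).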

[11] = Biodistribution in CD1 mouse adrenal gland assessed per gram of wet tissue at 400 to 600 kBq, iv after 60 mins post-injection by gamma counting in presence of 1 mg/kg, ip sigma 1/sigma 2 receptor antagonist haloperidol treated before compound addition; format: organism-based; parameters: dose 1 mg/kg, route intravenous; conditions: in vivo, 1 h; summary of the method: as §3
[12] = Biodistribution in CD1 mouse gonad assessed per gram of wet tissue at 400 to 600 kBq, iv after 60 mins post-injection by gamma counting in presence of 1 mg/kg, ip sigma 1/sigma 2 receptor antagonist haloperidol treated before compound addition; format: organism-based; parameters: dose 1 mg/kg, route intravenous; conditions: in vivo, 1 h; summary of the method: as §3
Spleen [13] = assay: Drug uptake in CD1 mouse spleen at 400 to 600 kBq, iv after 120 mins post-injection by gamma counting relative to initial uptake; format: ADME, organism-based; conditions: in vivo, 2 h
Summary of the method: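 Organ % ID/g was measured by γ-counting after tail-vein injection of 400-600 kBq [18F] tracer in saline to fasted female CD-1 mice (n=4-5 per time). The 120 min pi value is expressed relative to the initial (5 min pi) uptake.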

[14] = Ratio of drug level in cerebellum to plasma in CD1 mouse at 400 to 600 kBq, iv after 60 mins post-injection in presence of 1 mg/kg, ip sigma 1/sigma 2 receptor antagonist haloperidol treated before compound addition; format: organism-based; parameters: route intravenous
Summary of the method: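 Killed 60 min pi; blood and cerebellum weighed, γ-counted as % ID/g wet tissue, ratio derived; Student's two-tailed t test versus untreated controls.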

[15] = Chemical stability in solution of 0.9% NaCl, phosphate buffer saline and Tris-HCl up to 120 mins; format: physicochemical; conditions: 2 h
Intestine [16] = assay: Biodistribution in CD1 mouse intestine assessed per gram of wet tissue at 400 to 600 kBq, iv after 5 mins post-injection by gamma counting; format: ADME, organism-based; conditions: in vivo; summary of the method: as §1
[17] = Biodistribution in CD1 mouse urine assessed as per gram of wet bladder at 400 to 600 kBq, iv after 5 mins post-injection by gamma counting; format: ADME, organism-based; conditions: in vivo; summary of the method: as §2
Muscle tissue = assay: Biodistribution in CD1 mouse muscle assessed per gram of wet tissue at 400 to 600 kBq, iv after 5 mins post-injection by gamma counting; format: ADME, organism-based; conditions: in vivo; summary of the method: as §2
Mus musculus = assay: Plasma concentration in CD1 mouse assessed per gram of wet tissue at 400 to 600 kBq, iv after 30 mins post-injection by gamma counting; format: ADME, organism-based; conditions: in vivo, 0.5 h
Summary of the method: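 Female CD-1 mice (~8-12 weeks, 20-28 g), fasted 24 h with free access to water. 400-600 kBq [18F] tracer in 200 μL saline given by tail vein to conscious mice. At 5, 30, 60 or 120 min pi (n=4-5 per time) mice anaesthetised, blood taken, then euthanised. Samples weighed, γ-counted, %ID/g wet tissue calculated.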

Heart [18] = assay: Biodistribution in CD1 mouse heart assessed per gram of wet tissue at 400 to 600 kBq, iv after 30 mins post-injection by gamma counting; format: ADME, organism-based; conditions: in vivo, 0.5 h; summary of the method: as §1
Intestine [19] = assay: Biodistribution in CD1 mouse intestine assessed per gram of wet tissue at 400 to 600 kBq, iv after 30 mins post-injection by gamma counting; format: ADME, organism-based; conditions: in vivo, 0.5 h; summary of the method: as §1
Spleen [20] = assay: Biodistribution in CD1 mouse spleen assessed per gram of wet tissue at 400 to 600 kBq, iv after 30 mins post-injection by gamma counting; format: ADME, organism-based; conditions: in vivo, 0.5 h; summary of the method: as §2
[21] = Biodistribution in CD1 mouse thymus assessed per gram of wet tissue at 400 to 600 kBq, iv after 30 mins post-injection by gamma counting; format: ADME, organism-based; conditions: in vivo, 0.5 h; summary of the method: as §2
Femur [22] = assay: Biodistribution in CD1 mouse femur assessed per gram of wet tissue at 400 to 600 kBq, iv after 30 mins post-injection by gamma counting; format: ADME, organism-based; conditions: in vivo, 0.5 h; summary of the method: as §1

[18F]CCCC1OC2(CCN(Cc3ccccc3)CC2)c2ccccc21 (configuration not stated)
Drug uptake (Brain): 2.27 %ID
Drug uptake (Lung): 4.64 %ID
Drug uptake (Liver [1]): 3.24 %ID
Drug uptake [2]: 4.22 %ID
Drug uptake (Femur [3]): 3.48 %ID
Drug uptake (Blood): 0.48 %ID
Drug uptake (Intestine [4]): 9.03 %ID
Drug uptake [5]: 2.86 %ID
Drug uptake [6]: 5.86 %ID
Drug uptake [7]: 4.16 %ID
Drug uptake (Heart [8]): 1.09 %ID
Drug uptake (Liver [9]): 3.89 %ID
Drug uptake [10]: 2.36 %ID
Drug uptake [11]: 5.72 %ID
Drug uptake [12]: 4.92 %ID
Drug uptake (Spleen [13]): > 70%
Kp at 1 h [14]: 1
Stability [15]: Stable
Drug uptake (Intestine [16]): 4.35 %ID
Drug uptake [17]: 2.89 %ID
Drug uptake (Muscle tissue): 2.18 %ID
Drug uptake (Mus musculus): 0.96 %ID
Drug uptake (Heart [18]): 3.75 %ID
Drug uptake (Intestine [19]): 6.81 %ID
Drug uptake (Spleen [20]): 5.86 %ID
Drug uptake [21]: 3.26 %ID
Drug uptake (Femur [22]): 3.79 %ID

Reference: ChEMBL document CHEMBL1154191, “Evaluation of spirocyclic 3-(3-fluoropropyl)-2-benzofurans as sigma1 receptor ligands for neuroimaging with positron emission tomography” (J Med Chem, 2009)
